Reference: paper PMC4145829 (Drug Design, Development and Therapy, 2014)
Entries after “also recorded” stand apart in the source; their conditions may differ. Each block holds one compound with its values, some of them ahead of it.

Columns and labels:
[1] = test system: subintestinal vessels (SIVs) of zebrafish embryos; assay: Zebrafish subintestinal vessel angiogenesis assay; format: in vivo; conditions: for effect on SIV angiogenesis (in words): zebrafish embryos
zebrafish embryos = assay: Zebrafish toxicity assay; format: in vivo; conditions: for gross morphological changes (in words): zebrafish larvae, exposure to 96 hours
Method in brief: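 Wild-type embryos at 24 hpf, bath-exposed in distilled water (pH 6.8–8) at 28°C with solutions renewed every 24 h. Naïve and 0.1% DMSO vehicle controls were included. Five concentrations, spacing factor 2, within solubility limits; 12 embryos per concentration per replicate; three independent experiments. Toxicity scored at 48 and 96 hpf; NOEC/LOEC derived experimentally; LC50 from pooled mortality via sigmoidal fit.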

patients = conditions: cited from earlier work; for Associated clinical toxicities: Table 1
VEGFR = conditions: read-out: VEGFR inhibition IC50; biochemical assays; cited from earlier work
[2] = test system: human primary endothelial cells; conditions: cited from earlier work
[3] = Compound precipitation in the test medium; format: physicochemical; conditions: test medium of the zebrafish assays (distilled water, 0.1% DMSO)
[4] = test system: chick chorioallantoic membrane; conditions: cited from earlier work
[5] = test system: mouse dorsal air sac model; conditions: cited from earlier work
[6] = concentration not given, 96 hpf
[7] = patients enrolled in clinical trial

Compound: COc1ccc(/C=C\c2cc(OC)c(OC)c(OC)c2)cc1O [Combretastatin]
- effect on SIV angiogenesis (in words) ([1]; 96 hpf): lack of anti-angiogenic activity
- effect on SIV angiogenesis (in words) ([1]; 96 hpf, listed as combretastatin): Angiogenesis inhibition was not demonstrated
- gross morphological changes (in words) (zebrafish embryos): coagulation of zebrafish embryos
- Associated clinical toxicities (patients): Multiple systemic toxicities

Compound: COc1cc2c(Nc3ccc(Br)cc3F)ncnc2cc1OCC1CCN(C)CC1 [Vandetanib]
- effect on SIV angiogenesis (in words) ([1]; 96 hpf): incomplete SIV regression
- Associated clinical toxicities (patients): Cardiotoxicity

Compound: CN1CC[C@H](c2c(O)cc(O)c3c(=O)cc(-c4ccccc4Cl)oc23)[C@H](O)C1 [Flavopiridol]
- decrease in the number of SIVs ([1]; 2 μM, 96 hpf): 72%
- regression in SIV length ([1]; 2 μM, 96 hpf): 38%
- effect on SIV length and basket (in words) ([1]; 2 μM, lectin staining at 72 hpf, Figure 2C): Partial regression of SIVs
- gross morphological changes (in words) (zebrafish embryos): multiple sub-lethal toxicities like yolk-sac edema, nonprogressive pericardial edema, bent notochord, and jaw deformity; also recorded: Widespread tissue necrosis; also recorded: multiple pathological changes like jaw deformity, pericardial edema, notochord deformity, and patchy necrosis
- effective anti-angiogenic concentration range (in words) [2]: effective at micromolar concentrations
- Associated clinical toxicities (patients): Multiple systemic toxicities
- toxicities in clinical trials (patients): tumor lysis syndrome and febrile neutropenia

Compound: COc1cc2nccc(Oc3ccc(NC(=O)C4(C(=O)Nc5ccc(F)cc5)CC4)cc3)c2cc1OC [Cabozantinib]
- Associated clinical toxicities (patients): Multiple systemic toxicities

Compound: COc1cc2nccc(Oc3ccc(NC(=O)Nc4cc(C)on4)c(Cl)c3)c2cc1OC [Tivozanib]
- concentration giving complete regression in SIVs ([1]; 96 hpf): 5 nM
- improvement of progression-free survival (patients; patients with renal cell carcinoma): ~12 months

- concentration beyond which the compound precipitated [3]: > 1 µM
Compound: C#Cc1cccc(Nc2ncnc3cc(OCCOC)c(OCCOC)cc23)c1 [Erlotinib]
- decrease in the number of SIVs within the basket ([1]; 1 μM, 96 hpf): no effect
- regression in SIV length ([1]; 1 μM, 96 hpf): 10%
- effect on SIV angiogenesis (in words) ([1]; 96 hpf): Angiogenesis inhibition was not demonstrated
- Associated clinical toxicities (patients): Multiple systemic toxicities

Compound: CO[C@@H]1[C@H](OC(=O)NC(=O)CCl)CC[C@]2(CO2)[C@H]1[C@@]1(C)O[C@@H]1CC=C(C)C [TNP-470]
- regression / decrease in SIV length [1, 6]: 20%–30%
- effect on SIV angiogenesis (in words) ([1]; 96 hpf): formation of aberrant SIV extensions
- gross morphological changes (in words) (zebrafish embryos): abnormal notochord morphology
- concentration inhibiting angiogenesis in the CAM assay [4]: 100 to 125 µM
- fold higher concentration than VEGFR inhibitors in the CAM assay [4]: 100 fold
- toxicity limiting effectiveness [5]: severe weight loss

Compound: Cc1ccc(Nc2nccc(N(C)c3ccc4c(C)n(C)nc4c3)n2)cc1S(N)(=O)=O [Pazopanib]
- Associated clinical toxicities (patients): Cardiotoxicity

Compound: Clc1ccc(Nc2nnc(Cc3ccncc3)c3ccccc23)cc1 [Vatalanib]
- gross morphological changes (in words) (zebrafish embryos): multiple gross morphological abnormalities like yolk-sac edema, shortened body axis, bent notochord, jaw deformity, blood pooling, and un-inflated swim bladder
- Associated clinical toxicities (patients): Multiple systemic toxicities

Compound: Cc1cc(C)c(/C=C2\C(=O)Nc3ccccc32)[nH]1 [SU5416]
- decrease in the number of SIVs within the basket ([1]; 1 μM, 96 hpf): 85%
- regression in SIV length ([1]; 1 μM, 96 hpf): 38%
- effect on SIV angiogenesis (in words) ([1]; 96 hpf): incomplete SIV regression
- gross morphological changes (in words) (zebrafish embryos): multiple gross morphological abnormalities like yolk-sac edema, shortened body axis, bent notochord, jaw deformity, blood pooling, and un-inflated swim bladder
- Associated clinical toxicities (patients): Multiple systemic toxicities

Compound: Bevacizumab
- effect on SIV angiogenesis (in words) ([1]; 96 hpf): extremely variable results; also recorded: Angiogenesis inhibition was not demonstrated
- gross morphological changes (in words) (zebrafish embryos): did not elicit dose-dependent toxicity or a consistent pathological phenotype

Compound: CCN(CC)CCNC(=O)c1c(C)[nH]c(/C=C2\C(=O)Nc3ccc(F)cc32)c1C [Sunitinib]
- Associated clinical toxicities (patients): Cardiotoxicity
- patients with congestive cardiac failure (patients; [7]): 11%
- patients with decrease in left ventricular ejection fraction (patients; [7]): 28%

Compound: CNC(=O)c1cc(Oc2ccc(NC(=O)Nc3ccc(Cl)c(C(F)(F)F)c3)cc2)ccn1 [Sorafenib]
- concentration giving complete regression of SIVs ([1]; 96 hpf): < 1 µM
- effect on SIV angiogenesis (in words) ([1]; 96 hpf): complete inhibition of SIV angiogenesis
- gross morphological changes (in words) (zebrafish embryos): nonprogressive pericardial edema in all the embryos subjected to treatment (ie, 36/36)
- concentration with significant angiogenesis inhibition in the in vivo CAM assay [4]: 1 to 3 µM
- Associated clinical toxicities (patients): Cardiotoxicity

Compound: CNC(=O)c1cc(Oc2ccc(NC(=O)Nc3ccc(Cl)c(C(F)(F)F)c3)c(F)c2)ccn1 [Regorafenib]
- concentration giving complete regression of SIVs ([1]; 96 hpf): < 1 µM
- effect on SIV angiogenesis (in words) ([1]; 96 hpf): complete inhibition of SIV angiogenesis
- gross morphological changes (in words) (zebrafish embryos): nonprogressive pericardial edema in all the embryos subjected to treatment (ie, 36/36)
- IC50 (VEGFR): 13 to 46 nM
- concentration with significant angiogenesis inhibition in the in vivo CAM assay [4]: 1 to 3 µM

Compound: O=C1CCC(N2C(=O)c3ccccc3C2=O)C(=O)N1 (stereo not shown) [Thalidomide]
- regression / decrease in SIV length [1, 6]: 20%–30%
- absence of fin development (zebrafish embryos; Figure S3): 100%
- concentration with reduction of otolith size and altered fin development (zebrafish embryos; zebrafish embryos): > 300 µM
- gross morphological changes (in words) (zebrafish embryos): did not result in gross morphological changes with respect to notochord development and development of cardiac edema
- anti-angiogenic effect in the CAM assay (in words) [4]: does not exhibit anti-angiogenic effects
- effective anti-angiogenic concentration range (in words) [2]: effective at micromolar concentrations
- Associated clinical toxicities (patients): Teratogenic

Compound: Cc1ccc(C(=O)Nc2ccc(S(=O)(=O)O)c3cc(S(=O)(=O)O)cc(S(=O)(=O)O)c23)cc1NC(=O)c1cccc(NC(=O)Nc2cccc(C(=O)Nc3cc(C(=O)Nc4ccc(S(=O)(=O)O)c5cc(S(=O)(=O)O)cc(S(=O)(=O)O)c45)ccc3C)c2)c1 [Suramin]
- inhibition of vessels within the angiogenic basket [1, 6]: 45%
- regression / decrease in SIV length [1, 6]: 30%
- LC50 fold higher than the other multikinase inhibitors (zebrafish embryos; 96 hpf): about 200 fold
- gross morphological changes (in words) (zebrafish embryos): multiple sub-lethal toxicities like yolk-sac edema, nonprogressive pericardial edema, bent notochord, and jaw deformity; also recorded: multiple pathological changes like jaw deformity, pericardial edema, notochord deformity, and patchy necrosis
- concentration inhibiting angiogenesis in the CAM assay [4]: 7 µM
- fold higher concentration than VEGFR inhibitors in the CAM assay [4]: 7 fold
- effective anti-angiogenic concentration range (in words) [2]: effective at micromolar concentrations
- Associated clinical toxicities (patients): Multiple systemic toxicities
- toxicities in clinical trials (patients): neutropenia, neurological dysfunction, and development of renal insufficiency
